The structures appear in SMILES notation. Activity calls are given as the source filed them.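 How the source made its calls, unless noted: active means visually confirmed hit in the image check and inhibition above 20%; inconclusive means visually confirmed hit but inhibition not above 20%; inactive means no visual hit in the image check.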

Assay [1] can be described thus: inhibitors of TNFa-induced NFkB p65 translocation, primary screen, imaging, HUVEC, MLSMR starter and 10KST1 sets (AID 438;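 active means inhibition above 20% together with a positive visual image hit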;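 further: compound added about 3h40 before a 20 min TNFalpha stimulation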;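 on inhibition: signal is the nuclear over cytoplasmic p65 intensity ratio per well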). The note with it: HUVEC TNFa-induced p65 nuclear translocation; cell count: measured here: nuclei count (cytotoxicity indicator), at 2.08 µM; inhibition: at 2 µM, stronger effect = higher value, 0% TNFa-plus-vehicle, 100% no-TNFa wells.
The nature of assay [2]: reduction of polyQ htt aggregates in cells – imaging, exon1htt(103Q)mCFP cells, high-content imaging, primary screen (AID 483;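 active means visual image review flags a hit and inhibition of aggregation exceeds 20%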;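 further: compound exposure lasted 3 days before fixation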;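 on nuclei count: percent of the per-plate median nuclei count of sample wells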). The note with it: exon1htt(103Q)mCFP cell line, aggregate imaging, at 2 µM; inhibition of aggregation: stronger effect = higher value; nuclei count: measured here: cell count, toxicity.
Assay [3] can be described thus: endothelial E-selectin expression blockers – imaging, HUVEC, immunofluorescence, MLSMR starter and 10KST1 sets, primary screen (AID 487).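 On inhibition: signal is fraction of cell area covered by stained E-selectin grains.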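 On nuclei count: 100% = median nuclei count of all wells on the same plate.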 The note with it: HUVEC TNFalpha-induced E-selectin immunofluorescence imaging, at 2 µM; inhibition: stronger effect = higher value; nuclei count: measured here: cell number, toxicity.
In assay [4] the target is Voltage-gated potassium channel subunit beta-2 (Rattus norvegicus) (UniProt P62483). Nature of the assay: inhibitors of rat Kvbeta2 reductase activity – biochemical, NADPH fluorescence, primary screen (AID 622;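 active means fluorescence slope higher than the sample average by over 3 SD, cut at about -0.22 in these data, passing the limit was not always enough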;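 further: slope of raw intensity against log time taken from 70 to 1610 s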). The note with it: recombinant KvBeta, 4-cyanobenzaldehyde reduction, at 10 µM, stronger effect = higher value.
Assay [5] shares this target. Nature of the assay: enhancers of rat Kvbeta2 NADPH turnover – biochemical, NADPH fluorescence, primary screen (AID 623;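 active means NADPH fluorescence slope more negative than the mean of all samples by about 3 SD, 99.7% confidence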;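 further: fluorescence intensity change per second fitted from 20 to 320 s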). The note with it: Recombinant KvBeta, NADPH fluorescence decrease slope, 10 min; at 10 µM; stronger effect = lower value.
The target of assay [6] is Muscarinic acetylcholine receptor M4 (Homo sapiens) (UniProt P08173). Kind of assay: M4-linked GIRK flux change, two-sided – cell-based, HEK293 M4/GIRK, thallium flux, BTC-AM, M4 allosteric agonist project, primary screen (AID 625;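 active means fluorescence slope after compound addition differing from the mean of all tested samples at 99.7% confidence, mostly higher but some lower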;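 further: thallium influx through GIRK channels coupled to M4 in HEK293 cells with BTC-AM dye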). The note with it: at 10 µM, actives lie on both sides. An outline of the steps:
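Material: M4/GIRK1/GIRK2 stable HEK293 cell line. Medium: pH 7.3 thallium assay buffer. Dosing: single compound concentration, 10 µM final. Schedule: 1 h dye loading, 2 min kinetic read. Measured by: kinetic fluorescence with BTC-AM dye. Read-out: post-addition slope, 15–24 s, of baseline-normalized fluorescence. Benchmarks: carbachol and DMSO controls.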

A short description of assay [7]: blockers of RIG-like receptor reporter activation – cell-based, Sendai virus stimulus, luciferase, 10K MLSCN set, TLR/RLR signaling modifier project, primary screen (AID 602276;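 active means inhibition at or above 50% at 10 µM; inactive means inhibition below 50%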;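 further: firefly luciferase from ISG56 promoter only with Renilla not read in this screen; 0% = Sendai virus plus DMSO and 100% = medium plus DMSO without virus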). The note with it: HEK293 RL24 IRF3 luciferase reporter, at 10 µM, stronger effect = higher value.
Assay [8] is described as follows: TLR3 IRF3 reporter activation blockers – cell-based, poly I:C stimulus, luciferase, 10K MLSCN set, primary screen (AID 602277;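 active means inhibition of the reporter signal at or above 50%; inactive means inhibition below 50%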). The note with it: HEK293-TLR3 RL24 IRF3 luciferase reporter, at 10 µM, stronger effect = higher value.

Voltage-gated potassium channel subunit beta-2 (Rattus norvegicus), sequence (P62483 whole entry, looked up): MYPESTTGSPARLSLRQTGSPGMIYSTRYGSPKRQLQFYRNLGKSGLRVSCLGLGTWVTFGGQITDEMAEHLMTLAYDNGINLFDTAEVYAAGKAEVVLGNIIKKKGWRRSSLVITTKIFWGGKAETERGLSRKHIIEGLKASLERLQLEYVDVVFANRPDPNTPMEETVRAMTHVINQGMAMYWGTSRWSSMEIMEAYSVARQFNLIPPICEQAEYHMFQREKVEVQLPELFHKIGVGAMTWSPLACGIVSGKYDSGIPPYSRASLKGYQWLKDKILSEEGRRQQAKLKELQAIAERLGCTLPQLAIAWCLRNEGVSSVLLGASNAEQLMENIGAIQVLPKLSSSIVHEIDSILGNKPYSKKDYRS
Muscarinic acetylcholine receptor M4 (Homo sapiens), sequence (P08173 whole entry, looked up): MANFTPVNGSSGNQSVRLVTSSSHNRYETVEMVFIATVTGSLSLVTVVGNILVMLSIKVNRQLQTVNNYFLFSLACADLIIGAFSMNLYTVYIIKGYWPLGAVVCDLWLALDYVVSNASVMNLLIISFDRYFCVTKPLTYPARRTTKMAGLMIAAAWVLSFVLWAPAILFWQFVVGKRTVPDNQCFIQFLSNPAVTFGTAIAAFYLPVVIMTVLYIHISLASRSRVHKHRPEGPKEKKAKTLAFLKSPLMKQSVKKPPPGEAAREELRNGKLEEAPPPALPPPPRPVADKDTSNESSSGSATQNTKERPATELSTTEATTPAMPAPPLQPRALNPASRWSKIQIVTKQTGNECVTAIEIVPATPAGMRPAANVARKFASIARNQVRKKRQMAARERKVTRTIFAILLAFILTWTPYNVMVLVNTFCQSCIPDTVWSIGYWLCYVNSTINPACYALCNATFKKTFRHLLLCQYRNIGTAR

Take `CSc1nc(NC(C)(C)C)nc(Oc2ccc(=O)[nH]n2)n1`: the cell count in assay [1] was determined as 356. For the same molecule, the inhibition in assay [1] is -6.2% (inactive); in assay [3], -29.6% (inactive); in assay [7], 12.8% (inactive); in assay [8], 11.8% (inactive). The inhibition of aggregation in assay [2] is 10.5% (inactive). Moreover, the nuclei count in assay [2] is 86.5%; in assay [3], 107%. For the same molecule, the fluorescence slope in assay [4] was -0.594 (inactive); in assay [6] it was 0.0039 (inactive). The NADPH fluorescence slope in assay [5] was 1.9e-06 (inactive).
In the case of `COc1ccc(OC)c(S(=O)(=O)Nc2ccccc2C(=O)O)c1`, the cell count in assay [1] was found to be 702. Further, the inhibition is -4.4% (inactive) in assay [1], 35.6% (inactive) in assay [3], 23.8% (inactive) in assay [7] and 18.9% (inactive) in assay [8]. Besides, the inhibition of aggregation in assay [2] is 0% (inactive). Moreover, the nuclei count was determined as 100% in assay [2] and 85.9% in assay [3]. The fluorescence slope is -0.569 (inactive) in assay [4] and 0.0048 (inactive) in assay [6]. In addition, in assay [5], the NADPH fluorescence slope is 1.5e-05 (inactive).
In the case of `COc1ccc(CN(C(=O)CNC(=O)c2ccco2)C(C(=O)NC2CCCC2)c2ccco2)cc1` (centres undefined), in assay [1], the cell count turned out to be 510. In addition, the inhibition in assay [1] was 7.2% (inactive); in assay [3], -62.9% (inactive); in assay [7] it was -14.2% (inactive); in assay [8] it was -26.3% (inactive). Moreover, in assay [2], the inhibition of aggregation was 3.1% (inactive). For the same molecule, the nuclei count was 105% in assay [2] and 123% in assay [3]. Also, the fluorescence slope in assay [4] was -0.592 (inactive); in assay [6] it was 0.00679 (inactive). Besides, the NADPH fluorescence slope in assay [5] is -1.6e-05 (inactive).
For the molecule `CCCCCn1c(=O)[nH]c2cc(C(=O)NCCN3CCOCC3)ccc2c1=O`, the cell count in assay [1] amounted to 355. In addition, the inhibition in assay [1] is -1% (inactive); in assay [3], -15.3% (inactive); in assay [7], 5.81% (inactive); in assay [8], 9.94% (inactive). The inhibition of aggregation in assay [2] was 18% (inactive). In addition, the nuclei count in assay [2] came to 104%; in assay [3] it was 120%. The fluorescence slope in assay [4] is -0.323 (inactive); in assay [6], 0.00658 (inactive). The NADPH fluorescence slope in assay [5] was -3.7e-05 (inactive).
As to `CCOc1ccccc1CN1C(=O)c2ccccc2C1C(=O)NCC1CCCO1` (centres undefined), in assay [1], the cell count was determined as 350. In addition, the inhibition in assay [1] is 7.9% (inactive); in assay [3], -214% (inactive); in assay [7], 7.6% (inactive); in assay [8], 5.52% (inactive). Besides, in assay [2], the inhibition of aggregation was 6.8% (inactive). Further, the nuclei count in assay [2] is 107%; in assay [3] it was 114%. In addition, the fluorescence slope is -0.585 (inactive) in assay [4] and 0.00509 (inactive) in assay [6]. Also, the NADPH fluorescence slope in assay [5] was 2.5e-05 (inactive).
Turning to `Cc1ccc2[nH]c(=O)c(CN(CCCO)S(=O)(=O)c3c(C)ccc4nsnc34)cc2c1`, the cell count in assay [1] was determined as 334. The inhibition is -2.5% (inactive) in assay [1], -54.5% (inactive) in assay [3], 11.1% (inactive) in assay [7] and 29.7% (inactive) in assay [8]. Moreover, the inhibition of aggregation in assay [2] is -11.4% (inactive). Further, the figures for the nuclei count in assay [2] and in assay [3] were 103% and 120%, respectively. In addition, the fluorescence slope is -0.459 (inactive) in assay [4] and 0.00552 (inactive) in assay [6]. Also, the NADPH fluorescence slope in assay [5] is -3e-05 (inactive).
On to `O=C(CN1C(=O)c2cccc3cccc1c23)Nc1ccccc1C(=O)NCc1ccco1`, for which, in assay [1], the cell count came out at 584. Further, the inhibition in assay [1] is -29.6% (inactive); in assay [3], -37.6% (inactive); in assay [7] it was 8.08% (inactive); in assay [8], 13.4% (inactive). For the same molecule, the inhibition of aggregation in assay [2] is -3.5% (inactive). The nuclei count in assay [2] was determined as 98.7%; in assay [3], 105%. Further, the fluorescence slope in assay [4] was -0.0129 (inactive); in assay [6] it was 0.00606 (inactive). Besides, the NADPH fluorescence slope in assay [5] was -5.3e-06 (inactive).
For `CS(=O)(=O)Nc1ccc(C(=O)NCc2ccco2)cc1`, in assay [1], the cell count amounted to 499. The inhibition in assay [1] is -0.3% (inactive); in assay [3] it was 11.9% (inactive); in assay [7], 5.42% (inactive); in assay [8] it was 16.9% (inactive). The inhibition of aggregation in assay [2] is 16.6% (inactive). Also, the nuclei count came out at 60% in assay [2] and 105% in assay [3]. The fluorescence slope in assay [4] is -0.571 (inactive); in assay [6], 0.00586 (inactive). Besides, the NADPH fluorescence slope in assay [5] is 1.2e-06 (inactive).
Turning to `CCOC(=O)c1[nH]nc(-c2c(O)cc(C)cc2O)c1-c1csc(C)n1`, the cell count in assay [1] was 495. Also, the inhibition in assay [1] was -16.3% (inactive); in assay [3] it was 56.2% (inactive); in assay [7] it was -7.71% (inactive); in assay [8], -0.807% (inactive). For the same molecule, the inhibition of aggregation in assay [2] is -2.1% (inactive). In addition, the values for the nuclei count in assay [2] and in assay [3] were 87.5% and 61.3%, respectively. Also, the fluorescence slope is -0.453 (inactive) in assay [4] and 0.00535 (inactive) in assay [6]. The NADPH fluorescence slope in assay [5] was -0.000313 (inactive).

The values are drawn from PubChem BioAssay.
